RBBP9 inhibitor = human RBBP9 hydrolase inhibition. inhibition, % at 7.94 µM. recombinant RBBP9, FP-Rh probe fluorescence polarization. O75884. 220,000 tested, 0.2% active;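 active = inhibition above the campaign mean of all tested compounds plus 3 SD, cut at about 14% in these data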;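 note: plate controls were DMSO wells with RBBP9 for no effect and wells lacking RBBP9 protein for full effect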
Target sequence (O75884 whole entry, looked up): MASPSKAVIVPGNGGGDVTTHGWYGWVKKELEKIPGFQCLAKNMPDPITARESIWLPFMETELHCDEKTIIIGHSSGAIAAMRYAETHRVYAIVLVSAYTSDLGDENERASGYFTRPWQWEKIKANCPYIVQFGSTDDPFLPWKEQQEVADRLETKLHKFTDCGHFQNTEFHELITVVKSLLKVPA
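System: RBBP9 protein / Buffer or medium: Tris/NaCl buffer pH 8.0 with 0.1% Pluronic / Probe or stimulus: Serine-hydrolase probe FP-Rh, 375 nM pre-mixing / Dosing: 7.94 µM single dose, 0.794% DMSO / Times: enzyme-compound preincubation 30 min, then probe labeling 45 min, 25 °C / Technique: fluorescence polarization (mP), excitation 525 nm, emission 598 nm / Replication: singlicate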
pPAFAH inh = inhibitors of human plasma PAF acetylhydrolase (pPAFAH). Q13093. recombinant pPAFAH, FP-rhodamine probe fluorescence polarization. inhibition, % at 3.39 µM. 330,000 tested, 1.5% active. AID 463082;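 active = inhibition above the mean inhibition across the screen plus 3 SD, cut at about 25% in these data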;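 note: inhibitors block binding of the rhodamine activity-based probe so polarization drops; 0% = enzyme with DMSO and 100% = wells lacking pPAFAH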
PAFAH2 inh = PAFAH2 (human) inhibition | Q99487 | recombinant PAFAH2, FP-rhodamine activity probe, fluorescence polarization | inhibition, % at 3.39 µM | 340,000 tested, 0.99% active | AID 492956;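 active = inhibition above the mean over all tested compounds plus 3 SD, cut at about 30% in these data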;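 note: inhibitors block probe labeling of enzyme so polarization drops; 0% = enzyme with DMSO and 100% = wells lacking PAFAH2 protein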
PAFAH1B2 FP inh = blocks human PAF acetylhydrolase 1b catalytic subunit 2. 340,000 tested, 1.2% active. AID 492953. inhibition, % at 3.39 µM. P68402. recombinant PAFAH1B2, FP-rhodamine activity probe, fluorescence polarization;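 active = inhibition above the mean of all tested compounds plus 3 SD, cut at about 24% in these data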;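 note: 0% = enzyme with DMSO and 100% = wells lacking PAFAH1B2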
Target sequence (P68402 whole entry, looked up): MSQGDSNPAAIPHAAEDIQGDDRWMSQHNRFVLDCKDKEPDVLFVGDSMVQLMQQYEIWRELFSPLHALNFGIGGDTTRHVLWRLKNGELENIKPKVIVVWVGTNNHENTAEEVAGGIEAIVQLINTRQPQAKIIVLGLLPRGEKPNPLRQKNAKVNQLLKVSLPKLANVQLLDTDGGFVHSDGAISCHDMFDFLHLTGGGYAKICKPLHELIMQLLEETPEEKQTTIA
PAFAH1B3 FP inh = inhibitors of human PAFAH1B3. Q15102. recombinant PAFAH1B3, FP-rhodamine probe, fluorescence polarization. inhibition, % at 3.39 µM. 340,000 tested, 0.28% active. AID 492972;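 active = inhibition above the screen-wide average of all tested compounds plus 3 SD, cut at about 25% in these data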;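 note: 0% = enzyme with DMSO only and 100% = wells lacking PAFAH1B3 protein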
* hit, by the source's call; x = not tested or not shown. Compounds with a hit are over-represented: about 2.7% of the library has one in this group of screens.

SMILES | RBBP9 inhibitor | pPAFAH inh | PAFAH2 inh | PAFAH1B2 FP inh | PAFAH1B3 FP inh
Cc1ccc2[nH]c3nc(N/N=C/c4cccc(O)c4)nnc3c2c1 | x | 0 | 2 | -6 | 7
Cc1cc(C)c2c(-n3cccc3)nn(C)c2n1 | 1 | 6 | -7 | 3 | 6
Oc1cccc2ccc[n+](CC(O)Cn3c4ccccc4c4ccccc43)c12 (stereo unspecified) | 6 | 10 | 7 | 3 | 6
Cn1c(CNC(=O)c2ccc(Cl)cc2)nnc1SCC(=O)Nc1sc2c(c1C#N)CCCC2 | -7 | 4 | -1 | 26* | 3
Cc1c(Cl)cnc(NC(=O)COC(=O)C2CC3CCCC(C2)C3=O)c1Cl (stereo unspecified) | x | 6 | 22 | 0 | 0
O=C(Cc1ccc(F)cc1)OCC(=O)N1CCN(S(=O)(=O)c2ccc(Cl)cc2)CC1 | x | 33* | 11 | 13 | -5
O=C(C[C@H]1C/C=C\CC[C@H](Cc2ccc(F)cc2)C(=O)O[C@@H](c2ccccc2)CNC1=O)N[C@@H](CO)Cc1ccccc1 | x | 4 | 8 | 25* | 6
COc1ccccc1CNC(=O)COC(=O)Cc1ccc(F)cc1 | x | 15 | -1 | 1 | 5
COc1ccc2ccc3c(c2c1)N=C[C@]1(O3)N(C)c2ccccc2C1(C)C | -6 | 33* | 5 | -2 | 2
O=C(NCC(=O)N1CCN(c2ccccc2O)CC1)c1ccc(Br)o1 | x | 6 | 9 | 0 | 2
COc1ccc([N+](=O)[O-])cc1NS(=O)(=O)c1cc(C(=O)O)ccc1OC | -3 | 0 | 4 | -3 | -2
CCC(C)(C)C1CCc2[nH]nc(C(=O)NCC3CC3)c2C1 (stereo unspecified) | x | 1 | 10 | 20 | 6
COc1ccc(N2C(=O)C3C(C2=O)C3(c2ccccc2)c2ccccc2)cc1 (stereo unspecified) | -6 | -2 | -4 | 3 | 4
Cc1ccc(N=C2C(=O)Nc3ccccc32)cc1 | x | 9 | 0 | 3 | 9
CCN(CC)c1ccc(N=C2C(=O)Nc3ccccc32)cc1 | x | 29* | 5 | 0 | 4
CCOc1cc(C(=O)OCc2ccc([N+](=O)[O-])cc2)ccc1OCC(=O)N1CCOCC1 | x | 10 | 17 | -5 | -4
O=C(O)c1ccc(NCc2ccc3c(c2)OCO3)cc1 | -9 | -4 | 2 | 25* | -2
CC(C)c1ccc(S(=O)(=O)/N=C2/C=C(Sc3ncn[nH]3)C(=O)c3ccccc32)cc1 | 6 | 9 | 51* | 46* | 49*
O=C(COC(=O)c1ccc(Br)o1)NCc1ccccc1Cl | x | 5 | 18 | 8 | 0
O=C(O)c1[nH]c2ccccc2c1C(c1cc(Cl)cc([N+](=O)[O-])c1O)c1c(C(=O)O)[nH]c2ccccc12 | x | 13 | 12 | 62* | 8
O=C(C1CCCCC1)N1CCN(S(=O)(=O)c2ccc(Cl)cc2)CC1 | -12 | 4 | -4 | 27* | 2
O=C(CN1C(=O)CNC1=O)Nc1cccc(C(F)(F)F)c1 | -14 | 1 | -2 | 2 | 2
Fc1ccc(Nc2nc(NCc3ccco3)c3ccccc3n2)cc1 | 5 | 2 | 11 | -1 | 8
O=C(COc1ccc(S(=O)(=O)N2CCCC2)cc1)N1CCCC1 | x | 31* | -1 | 4 | 7
O=C(O)c1ccc(-n2cccc2/C=C2/NC(=O)N(c3ccccc3)C2=O)cc1 | -5 | 29* | 26 | 14 | 12
SMILES | RBBP9 inhibitor | pPAFAH inh | PAFAH2 inh | PAFAH1B2 FP inh | PAFAH1B3 FP inh
O=C(CSc1n[nH]c(=O)[nH]c1=O)Nc1ccc2c(c1)C(=O)c1ccccc1C2=O | -8 | 23 | 10 | 2 | 12
N#CC1=C(N)S[C@H](C(=O)C23CC4CC(CC(C4)C2)C3)[C@H]1c1ccncc1 | -8 | -1 | 7 | 28* | 3
CCc1ccc2[nH]c(=O)c(C3C(C#N)=C(N)Oc4c3ccc3cccnc43)cc2c1 (stereo unspecified) | -2 | 43* | 5 | 4 | 14
CC(=O)Nc1ccc(S(=O)(=O)n2nc(-c3ccc(C)cc3)nc2N)cc1 | -13 | -7 | -9 | -2 | -2
CCc1ccc(CNc2ccc(N3CCN(C(C)=O)CC3)cc2)cc1 | 13 | 30* | -8 | 0 | -2
O=C(OCC(=O)c1ccc[nH]1)c1ccccc1 | -2 | 2 | 14 | 3 | -1
O=C(CSCc1ccc(Cl)cc1)NCc1ccc2c(c1)OCO2 | -9 | 13 | -1 | 26* | -4
Cc1ccc2cc(C3C(C#N)=C(N)Oc4c3ccc3cccnc43)c(=O)[nH]c2c1 (stereo unspecified) | -5 | 27* | 13 | 9 | 10
O=C(COC(=O)Cc1ccc(Cl)cc1)Nc1ccc(OC(F)F)cc1 | -10 | 29* | -2 | -1 | -5
